Assay results reported in publication PMC7032160 (Asian Journal of Pharmaceutical Sciences, 2017).
Where two headings read alike, the source gives them in different places.

Assays:
[1] = format: in vitro ADME, rat; conditions: for Concentration founded: n = 3
Method in brief: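 QC samples (n = 3) were spiked into THU-pretreated rat plasma at low, mid and high levels: 15, 125, 3200 ng/ml prodrug and 12, 125, 3200 ng/ml parent drug. 50 µl plasma was protein-precipitated with methanol plus didanosine IS and centrifuged. Extracts were held in the autosampler at 10 °C for 8 h before UPLC–MS/MS. Read-outs were found concentration and relative error.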

[2] = Pharmacokinetic study in rats after oral administration of JDR or gemcitabine; format: in vivo; conditions: male, Wistar, rat, plasma, 50 mg/kg
Method in brief: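 Twelve male Wistar rats (180–220 g) were fasted 12 h and randomized into two groups (n = 6). Each received one oral dose: prodrug at gemcitabine-equivalent 50 mg/kg or parent drug 50 mg/kg. Blood was drawn at 0.083–48 h (prodrug) or 0.25–24 h (parent) into heparinized THU-treated tubes and spun 3000 × g 15 min; plasma was kept at −80 °C. Analysis was UPLC–MS/MS MRM, with noncompartmental parameters.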

RE% ([1]; autosampler rack at 10 °C for 8 h, High QC): −6.4% | RE% ([1]; autosampler rack at 10 °C for 8 h, Low QC): 0.9% | RE% ([1]; autosampler rack at 10 °C for 8 h, Mid QC): 9.1% | RE% ([1]; rat plasma, bench-top (20 °C for 1 h), High QC): −8.9% | Concentration founded ([1]; rat plasma, bench-top (20 °C for 1 h), High QC (added 3200.00 ng/ml)): 2915.15 ± 95.7 ng/mL | RE% ([1]; rat plasma, bench-top (20 °C for 1 h), Low QC): −4.8% | RE% ([1]; rat plasma, bench-top (20 °C for 1 h), Mid QC): 7.8% | Concentration founded ([1]; rat plasma, bench-top (20 °C for 1 h), Mid QC (added 125.00 ng/ml)): 134.78 ± 1.6 ng/mL | RE% ([1]; rat plasma, freezing at -80 °C for 2 months, High QC): −0.1% | RE% ([1]; rat plasma, freezing at -80 °C for 2 months, Low QC): −2.1% | RE% ([1]; rat plasma, freezing at -80 °C for 2 months, Mid QC): 4.3% | Concentration founded ([1]; rat plasma, freezing at -80 °C for 2 months, Mid QC (added 125.00 ng/ml)): 130.38 ± 10.6 ng/mL | RE% ([1]; rat plasma, three freeze/thaw cycles (-80 to 20 °C), High QC): −7.3% | RE% ([1]; rat plasma, three freeze/thaw cycles (-80 to 20 °C), Low QC): −2.0% | RE% ([1]; rat plasma, three freeze/thaw cycles (-80 to 20 °C), Mid QC): 7.4% | Cmax [2]: 1180 ± 47.1 ng/mL | Tmax [2]: 1.5 ± 0.9 h | half-life [2]: 2.61 ± 1.1 h
Compound: Nc1ccn([C@@H]2O[C@H](CO)[C@@H](O)C2(F)F)c(=O)n1 [Gemcitabine]
